# Results from different studies.
# Compare with care: the assays were run in different laboratories.
# Target: Dual specificity tyrosine-phosphorylation-regulated kinase 1A (DYRK1A, Homo sapiens, UniProt Q13627)
# Effect on: enzyme activity
# Mode: inhibitor
SMILES,assay,setting,remaining activity [%]
FC(F)c1nc2ccccc2n1-c1nc(N2CCOCC2)nc(N2CCOCC2)n1,,10 µM,78
O=C(O)c1ccc2c(c1)nc(Nc1ccc(Cl)cc1)c1ncncc12,radiometric,1 µM,3
Cc1cnc(NC2CCOCC2)nc1-n1cnc(C(=O)NC(CN)c2cc(F)cc(Cl)c2)c1 (stereo not drawn),radiometric,1 µM,84
O=C(O)c1ccc2c(c1)nc(Nc1cccc(F)c1)c1ccncc12,radiometric,1 µM,0
Nc1nc(Nc2ccccc2)sc1C(=O)c1c(F)cccc1F,,10 µM,10
O=C(O)c1ccc2c(c1)nc(Nc1ccc3ccccc3c1)c1ccncc12,radiometric,1 µM,2
COc1cc2nccc(Oc3ccc(NC(=S)NC(=O)c4ccccc4C)cc3)c2cc1OC,,0.5 µM,95.4
COc1cccc(Nc2nc3cc(C(=O)O)ccc3c3cnccc23)c1,radiometric,1 µM,2
CC(C)(O)[C@H]1CC[C@H](Nc2ccc3ncc(-c4cccc(C(F)(F)F)c4)n3n2)CC1,,1 µM,22.1
CCN(CC)CCNC(=O)c1c(C)[nH]c(/C=C2\C(=O)Nc3ccc(Cl)cc32)c1C,,0.5 µM,47.2
CC(C)(C)c1nc(-c2cccc(NS(=O)(=O)c3c(F)cccc3F)c2F)c(-c2ccnc(N)n2)s1,radiometric,1 µM,90
COc1cc(Nc2cnc(C#N)c(O[C@H](C)CN(C)C)n2)ncc1-c1cnn(C)c1,radiometric,1 µM,91
O=C(Nc1cnn(-c2csc(C(=O)NC3COC3)c2)c1)Nc1ccccc1Cl,,5 µM,86
O=c1cc(-c2cccc3c2Sc2ccccc2S3)oc(N2CCOCC2)c1,,0.5 µM,95
O=C(O)c1ccc2c(c1)nc(NCCc1ccccc1)c1ccncc12,radiometric,1 µM,10
